The values that follow come from ChEMBL document CHEMBL1949610, “Selection of cyclic-peptide inhibitors targeting Aurora kinase A: problems and solutions” (Bioorg Med Chem, 2011).

The structures appear in SMILES notation. Activity calls are given as the source filed them. The calls are words filed in the database; no cut-off is given here. Positions of bridges follow the written chain, without caps; N, C: chain ends. Residues, ends and D or L forms follow the SMILES beside them.

A short description of assay [1]: Inhibition of PKA assessed as [gamma-33P]ATP incorporation into kemptide substrate at 10 uM after 40 mins by liquid scintillation counting.
Assay [2] deals with Dual specificity protein kinase CLK2 (Homo sapiens) (UniProt P49760). Put plainly: Inhibition of CLK2 assessed as [gamma-33P]ATP incorporation into AKRRRLSSLRA substrate at 10 uM after 40 mins by liquid scintillation counting.
Chain of Dual specificity protein kinase CLK2 (Homo sapiens) (P49760 whole entry, looked up): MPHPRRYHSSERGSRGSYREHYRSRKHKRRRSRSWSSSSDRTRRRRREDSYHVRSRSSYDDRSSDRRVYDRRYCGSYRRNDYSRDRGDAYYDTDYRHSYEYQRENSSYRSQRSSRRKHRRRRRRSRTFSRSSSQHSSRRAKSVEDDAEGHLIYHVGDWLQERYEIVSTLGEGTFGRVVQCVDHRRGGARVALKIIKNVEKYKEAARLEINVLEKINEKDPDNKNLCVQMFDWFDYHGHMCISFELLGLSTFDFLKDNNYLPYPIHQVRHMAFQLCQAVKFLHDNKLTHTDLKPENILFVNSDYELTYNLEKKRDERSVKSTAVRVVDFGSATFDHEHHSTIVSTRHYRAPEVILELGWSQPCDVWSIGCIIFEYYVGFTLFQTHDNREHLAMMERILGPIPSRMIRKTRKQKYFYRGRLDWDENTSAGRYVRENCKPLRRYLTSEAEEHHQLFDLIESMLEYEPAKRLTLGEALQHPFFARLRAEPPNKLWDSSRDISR
Assay [3] deals with T1, Aurora kinase A (Homo sapiens) (UniProt O14965).
T1 sequence (whole entry): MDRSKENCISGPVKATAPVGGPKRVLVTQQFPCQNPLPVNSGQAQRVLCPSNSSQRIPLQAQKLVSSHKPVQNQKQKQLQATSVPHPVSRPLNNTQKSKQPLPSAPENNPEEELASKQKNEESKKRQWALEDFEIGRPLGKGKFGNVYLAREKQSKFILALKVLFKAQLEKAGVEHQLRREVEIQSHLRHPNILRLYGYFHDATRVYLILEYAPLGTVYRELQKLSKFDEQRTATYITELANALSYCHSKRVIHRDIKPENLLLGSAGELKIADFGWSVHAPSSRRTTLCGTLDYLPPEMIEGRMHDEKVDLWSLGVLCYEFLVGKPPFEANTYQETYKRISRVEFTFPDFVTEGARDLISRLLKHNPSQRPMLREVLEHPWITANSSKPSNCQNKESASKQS
Put plainly: Inhibition of human aurora A assessed as [gamma-33P]ATP incorporation into kemptide substrate at 10 uM after 40 mins by liquid scintillation counting.

Assay [4] addresses T1, Aurora kinase A (Homo sapiens). Put plainly: Un-competitive inhibition of human aurora A using kemptide as substrate by double reciprocal plot analysis. An outline of the steps:
(§1)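 Kinetics run in duplicate: 0.5 nM Aurora A, 100 μM [γ-³²P]ATP, Kemptide at 25, 50 and 200 μM, inhibitor at 0, 10 and 50 μM, in 20 mM MOPS, 10 mM MgCl, pH 7, 0.01% BSA, 2.5% DMSO. Data shown as double-reciprocal plots and fit to competitive, noncompetitive, mixed and uncompetitive models.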

For assay [5] the target is unchanged. Kind of assay: Competitive inhibition of human aurora A using kemptide as a substrate by double reciprocal plot analysis. The procedure, abridged:
as §1

The target of another assay is T2, Aurora kinase A (Homo sapiens, UniProt O14965).
T2 sequence (O14965 whole entry): T1 sequence (whole entry)
Put plainly: Mixed type inhibition of human aurora A using kemptide as a substrate by double reciprocal plot analysis. The procedure, abridged: as §1

For `CC(C)C[C@@H]1NC(=O)[C@H](Cc2ccccc2)NC(=O)[C@H](CCCNC(=N)N)NC(=O)[C@@H]2CCCN2C(=O)[C@@H](N)CSSC[C@@H](C(=O)NCC(N)=O)NC(=O)[C@H](Cc2c[nH]c3ccccc23)NC(=O)[C@@H]2CCCN2C1=O` (H-CPRFLPWCG-NH2; disulfide 1-8), the inhibition entry in assay [1] and in assay [2] was “inactive” throughout. Further, the inhibition entry in assay [3] was “Active”.
In general, Ki refers to the dissociation constant of the complex between target and ligand, obtained from inhibition or displacement. The low end stands for tighter binding, the high end for weaker binding. With `CC(C)C[C@@H]1NC(=O)[C@H](Cc2c[nH]c3ccccc23)NC(=O)[C@H](Cc2c[nH]c3ccccc23)NC(=O)[C@@H]2CCCN2C(=O)[C@H](CCCNC(=N)N)NC(=O)[C@H]([C@@H](C)O)NC(=O)[C@@H](N)CSSC[C@@H](C(=O)NCC(N)=O)NC1=O` (H-CTRPWWLCG-NH2; disulfide 1-8), the Kiuc in assay [4] came out at 17.6 µM. In addition, the inhibition result in assay [1] and in assay [2] was “inactive” in each case. Also, the Kic in assay [5] turned out to be 10.4 µM. Further, the inhibition result in assay [3] is “Active”. The compound further came in with a Ki on Aurora kinase A of 27.2 µM.
